TMEM16A act: activates or potentiates the mouse TMEM16A chloride channel. hit rate 0.3% among 340,000. Q8BHY3. B-score at 10 µM. AID 623877. HEK293 TMEM16A/YFP-H148Q/I152L, iodide quench fluorescence; active compounds read low;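 active means fluorescence-ratio B-score plate-corrected deviation score at least 3 library SD below zero, with starting fluorescence score within 5 deviations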;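 further: channel opened by trigger with iodide after compound preincubation; score built on the fluorescence ratio of max minus min over baseline; more negative score means more quench and so TMEM16A activation or potentiation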
MC4R antagonist: antagonists of human melanocortin 4 receptor (MC4R); P32245; MC4R-expressing cells, MTII-stimulated cAMP, LANCE TR-FRET; inhibition, % at 6.5 µM; hit rate 0.48% among 360,000;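 active means inhibition above its plate's cutoff, the mean of tested wells on that plate plus 3 SD, cut at about 29% in these data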
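material = U2OS cells stably expressing human melanocortin 4 receptor (MC4R) | also added = Melanotan II challenge | dosing = single nominal compound dose of 6.5 µM | detection = TR-FRET with Eu-cAMP and labeled anti-cAMP, 671 nm | replication = singlicate | timing = compound 30 min, challenge 1 h, detection 1 h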
beta cell repl: MIN6 beta-cell proliferation induction; hit rate 0.29% among 330,000; proliferation, % at 10 µM; MIN6 cells proliferation, ATPlite luminescence, 48 h; cells starved in 0.2% serum; 100% = growth in 10% serum; AID 2380;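 active means compounds whose signal lies at least 3.5 SD above the mean of all wells on their plate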
m5-HT2A agonist: activates the mouse 5-HT2A serotonin receptor. activation, % at 7.6 µM. CHO-K1 mHTR2A beta-arrestin complementation, luminescence; percent of 30 µM serotonin response. hit rate 0.66% among 360,000. P35363;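 active means activation above a run cutoff, the mean activation of all tested compounds plus 3 SD, cut at about 14% in these data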
ANO1 block: mouse TMEM16A channel inhibition, primary screen; Q8BHY3; HEK293 TMEM16A/YFP iodide influx fluorescence, ionomycin; normalized B-score (activity score, 25-100; higher = stronger inhibition) at 10 µM; hit rate 1.2% among 310,000; AID 588511;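 active means ratio plate-corrected score three or more library SD toward inhibition, starting fluorescence score within five deviations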;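 further: score derived from kinetic fluorescence span divided by baseline fluorescence per well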
MC4R barr agon: agonists of human melanocortin 4 receptor (MC4R) beta-arrestin; P32245; U2OS MC4R beta-arrestin complementation, luminescence; percent of melanotan II response, DMSO zero; activation, % at 8.9 µM; hit rate 0.98% among 360,000;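 active means activation above a per-plate cutoff, the mean activation of sample wells on that plate plus 3 SD, cut at about 8% in these data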
TMEM16A reconf: reconfirmed blocker of mouse TMEM16A calcium-activated chloride channel | shares compounds with ANO1 block | hit rate 39% among 2,300 | inhibition, % at 10 µM | HEK293 TMEM16A/YFP-H148Q, iodide quench fluorescence; ionomycin added to raise cell calcium;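 active means mean duplicate percent inhibition, scaled so buffer wells are 0 and the reference blocker 100, over three buffer SD above buffer mean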
TMEM16A Ca cntr: calcium mobilization counter-screen hit for TMEM16A inhibitor series | shares compounds with ANO1 block | calcium response (% of ionomycin), % at 10 µM | hit rate 2% among 2,300 | TMEM16A/YFP HEK293, Fluo4 calcium mobilization;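 active means duplicate-averaged calcium signal over 20% of the ionomycin maximum, relative to buffer baseline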;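 further: each well's signal is peak minus trough fluorescence divided by its pre-addition baseline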
Parental YFP cnt: acts in parental YFP-HEK293 cells lacking TMEM16A, counter-screen; YFP ratio F(max-min)/F0 at 10 µM; 2,300 tested, under 10 active; iodide YFP quench, ionomycin; shares compounds with ANO1 block;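 active means yellow fluorescent protein signal ratio exceeding the buffer control mean by over 5 SD of those controls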;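 further: ratio is mean of duplicate wells from kinetic YFP trace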
ClC-1 rat inh: blocks the rat ClC-1 voltage-dependent chloride channel. AID 652236. 2,300 tested, under 10 active. shares compounds with ANO1 block. ratio percent, % at 10 µM. CHO ClC-1-YFP, iodide influx fluorescence quench; iodide control reads 0, buffer control 100;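 active means duplicate-mean ratio percent above the mean of iodide-only control wells, which defines zero, plus 5 of their SD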;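 further: higher percent means stronger block of ClC-1 iodide influx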
Target sequence (P35524 whole entry, looked up): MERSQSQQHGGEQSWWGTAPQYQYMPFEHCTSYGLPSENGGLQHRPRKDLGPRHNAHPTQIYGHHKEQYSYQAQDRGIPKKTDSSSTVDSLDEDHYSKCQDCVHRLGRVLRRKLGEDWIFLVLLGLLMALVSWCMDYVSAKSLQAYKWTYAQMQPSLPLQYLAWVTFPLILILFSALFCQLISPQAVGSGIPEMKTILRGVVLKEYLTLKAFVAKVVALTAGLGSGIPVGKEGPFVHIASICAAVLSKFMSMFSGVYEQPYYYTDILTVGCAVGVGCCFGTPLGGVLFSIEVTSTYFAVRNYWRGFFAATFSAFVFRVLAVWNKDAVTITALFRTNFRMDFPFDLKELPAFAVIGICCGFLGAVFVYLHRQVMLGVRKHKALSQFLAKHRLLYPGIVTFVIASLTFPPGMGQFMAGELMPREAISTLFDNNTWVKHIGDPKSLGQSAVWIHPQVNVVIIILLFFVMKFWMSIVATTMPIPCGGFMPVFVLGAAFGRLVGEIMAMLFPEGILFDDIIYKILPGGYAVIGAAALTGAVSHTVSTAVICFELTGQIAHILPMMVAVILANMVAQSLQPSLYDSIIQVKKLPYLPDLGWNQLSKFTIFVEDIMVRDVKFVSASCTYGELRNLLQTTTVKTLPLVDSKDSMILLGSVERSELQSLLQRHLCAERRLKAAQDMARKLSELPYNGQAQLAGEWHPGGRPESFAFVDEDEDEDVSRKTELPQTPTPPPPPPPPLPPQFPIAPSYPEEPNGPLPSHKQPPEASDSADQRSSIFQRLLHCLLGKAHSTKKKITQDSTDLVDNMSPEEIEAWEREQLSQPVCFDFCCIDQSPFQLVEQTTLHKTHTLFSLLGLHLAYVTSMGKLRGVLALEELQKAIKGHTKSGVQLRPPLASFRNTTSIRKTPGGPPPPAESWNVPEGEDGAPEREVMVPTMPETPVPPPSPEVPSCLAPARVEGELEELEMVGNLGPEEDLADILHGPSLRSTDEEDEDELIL
Of the large screens only hits and unclear results are named; the others gave an inactive call (follow-up assays come after a bar, where shown). Hits are enriched below; roughly 3.4% of the tested compounds scored in any of these assays.

CC(C)N1C(=O)c2ccccc2C1C(=O)NC1CCCCCC1 (centres undefined)	none
N/C(=N\OC(=O)c1ccccc1F)c1cccc([N+](=O)[O-])c1	none
CCN1CCN(CCCNC(=O)c2ccc(/C=C3/Oc4ccccc4N(Cc4cccc(C)c4)C3=O)cc2)CC1	none
N#CCC1(O)C(=O)N(Cc2ccccc2)c2ccccc21 (centres undefined)	none (no result: TMEM16A act, MC4R antagonist, beta cell repl, ANO1 block, MC4R barr agon)
CCn1cc(CN2CCC(C(=O)Nc3ccc(Oc4cccnc4)cc3)CC2)cn1	none
Cc1nc(C)n(CC(C)C(=O)N2CCN(S(=O)(=O)c3ccccc3)CC2)n1 (centres undefined)	ANO1 block 25 | TMEM16A reconf inactive | TMEM16A Ca cntr inactive | Parental YFP cnt inactive | ClC-1 rat inh inactive
CC1=CC(C)(C)N(C(=O)c2ccc(F)cc2)c2cc3c(cc21)OCO3	ANO1 block 100 | TMEM16A reconf 58.0% | TMEM16A Ca cntr inactive | Parental YFP cnt inactive | ClC-1 rat inh inactive
O=C(NCc1ccncc1)C(=O)Nc1nc(C23CC4CC(CC(C4)C2)C3)cs1	ANO1 block 100 | TMEM16A reconf 18% | TMEM16A Ca cntr inactive | Parental YFP cnt inactive | ClC-1 rat inh inactive
COc1ccccc1NC(=O)CN1CCN(CC(=O)Nc2ccc(S(N)(=O)=O)cc2)CC1	none | TMEM16A reconf inactive | TMEM16A Ca cntr inactive | Parental YFP cnt inactive | ClC-1 rat inh inactive
CCOc1cc(/C=N/NC(N)=S)cc(Br)c1OCc1ccccc1C	none
O=C(NCCc1ccccc1O)c1cc2c(cc1[N+](=O)[O-])OCO2	none (no result: beta cell repl, ANO1 block)
Cc1ccc(NC(=S)NNC(=O)c2ccc(N3CCOCC3)c([N+](=O)[O-])c2)cc1Cl	ANO1 block 25 | TMEM16A reconf 26% | TMEM16A Ca cntr inactive | Parental YFP cnt inactive | ClC-1 rat inh inactive
Cc1c(CN(C)C(=O)c2sc3cc(Cl)ccc3c2Cl)cnn1C	ANO1 block 100 | TMEM16A reconf 33.5% | TMEM16A Ca cntr inactive | Parental YFP cnt inactive | ClC-1 rat inh inactive
CC(C)(C)NC(=O)COC(=O)c1snc(C(=O)NC2CCCCC2)c1N	ANO1 block 100 | TMEM16A reconf inactive | TMEM16A Ca cntr inactive | Parental YFP cnt inactive | ClC-1 rat inh inactive
Cn1c(=O)c(=O)n(C)c2cc(S(=O)(=O)N3CCCCCC3)ccc21	ANO1 block 25 | TMEM16A reconf inactive | TMEM16A Ca cntr inactive | Parental YFP cnt inactive | ClC-1 rat inh inactive
COc1ccc(NS(=O)(=O)c2ccc(OC)c(N(C)S(=O)(=O)c3ccc(Cl)cc3)c2)cc1	ANO1 block 100 | TMEM16A reconf inactive | TMEM16A Ca cntr inactive | Parental YFP cnt inactive | ClC-1 rat inh inactive
COc1ccc(S(=O)(=O)NCC(c2ccco2)N2CCc3ccccc3C2)cc1 (centres undefined)	none
O=S(=O)(c1ccccc1)N1CCN=C1SCc1ccc(Cl)cc1	ANO1 block 25 | TMEM16A reconf inactive | TMEM16A Ca cntr inactive | Parental YFP cnt inactive | ClC-1 rat inh inactive
COc1ccc(/C=C(\NC(=O)c2ccccc2)C(=O)NCCN2CCOCC2)cc1	none
Cc1ccccc1CN1C(=O)c2ccccc2C1c1nnnn1C(C)C (centres undefined)	none (no result: TMEM16A act, MC4R antagonist, beta cell repl, ANO1 block, MC4R barr agon)
CC(C)CSc1nc(N2CCOCC2)c2c(c1C#N)CC(C)(C)SC2	none | TMEM16A reconf 22.0% | TMEM16A Ca cntr inactive | Parental YFP cnt inactive | ClC-1 rat inh inactive
CC1(C)CC(=O)C(CC(=O)NC(=O)NCc2ccccc2)=C(O)C1	ANO1 block 100 | TMEM16A reconf inactive | TMEM16A Ca cntr inactive | Parental YFP cnt inactive | ClC-1 rat inh inactive
CCN(CC)S(=O)(=O)c1cccc(NC(=O)COC(=O)/C=C/c2cccs2)c1	none
CC(C)(C)C(=O)NC(NC(=S)Nc1sc2c(c1C#N)CCCC2)C(Cl)(Cl)Cl (centres undefined)	ANO1 block 100 | TMEM16A reconf 34% | TMEM16A Ca cntr inactive | Parental YFP cnt inactive | ClC-1 rat inh inactive
Cc1ccc(C)c(NC(=O)CSc2nc3nc(-c4cccs4)cc(C(F)(F)F)c3c(=O)[nH]2)c1	none
COC(=O)C1=C(C)N(Cc2ccccc2)C(=NCCc2c[nH]c3ccccc23)N[C@H]1c1ccccc1	none (no result: ANO1 block)
COCCNC(=S)N(c1ccccc1)C(C)C	none
COC(=O)c1ccc(O)c(Sc2cc(C(=O)OC)ccc2O)c1	ANO1 block 100 | TMEM16A reconf 19.0% | TMEM16A Ca cntr inactive | Parental YFP cnt inactive | ClC-1 rat inh inactive
COC(=O)CC1CC2(C(=O)OC)c3[nH]c4ccccc4c3CCN2C1=O (centres undefined)	none (no result: TMEM16A act, MC4R antagonist, beta cell repl, ANO1 block, MC4R barr agon)
COc1ccc(OC)c2sc(N(CCCN(C)C)C(=O)c3ccc(S(=O)(=O)N4CCc5ccccc5C4)cc3)nc12	none (no result: TMEM16A act, MC4R antagonist, m5-HT2A agonist, MC4R barr agon)
COc1ccc(S(=O)(=O)N2CCCCCC2)cc1NC(=O)CN(C)Cc1ccc2c(c1)OCO2	none (no result: ANO1 block)
CC(OC(=O)Cn1cnc2c1c(=O)n(C)c(=O)n2C)C(=O)NC1CCCCC1C (centres undefined)	none
CCC(=O)N(CCC(c1ccco1)c1ccccc1OC)Cc1cccs1 (centres undefined)	ANO1 block 100 | TMEM16A reconf inactive | TMEM16A Ca cntr inactive | Parental YFP cnt inactive | ClC-1 rat inh inactive
N#CC1=C(N)NC(SCC(=O)c2ccc(Cl)cc2)=C(C#N)C12CCCC2	ANO1 block 100 | TMEM16A reconf inactive | TMEM16A Ca cntr inactive | Parental YFP cnt inactive | ClC-1 rat inh inactive
COc1ccc2[nH]c3c(c2c1)CCN1C(=O)C(CC(=O)NCc2ccc(OC)c(OC)c2)C[C@H](C(=O)N2CCCCC2)[C@@]31CCc1ccccc1 (some centres undefined)	none (no result: TMEM16A act, beta cell repl, ANO1 block)
COCCN(C(=O)c1sc2ccccc2c1Cl)c1c(N)n(CC(C)C)c(=O)[nH]c1=O	none (no result: ANO1 block)
CCN(CC)S(=O)(=O)c1ccc(Oc2ccc(S(=O)(=O)N(CC)CC)cc2)cc1	ANO1 block 100 | TMEM16A reconf inactive | TMEM16A Ca cntr inactive | Parental YFP cnt inactive | ClC-1 rat inh inactive
CC1(C(=O)NS(=O)(=O)c2ccc(Cl)cc2)CCN1C(=O)c1ccc(C2CCCCC2)cc1 (centres undefined)	none (no result: TMEM16A act, beta cell repl, ANO1 block)
CC(=O)N1CC2(CC(c3ccc(Cl)cc3Cl)=NO2)CN1c1cccc(Cl)c1 (centres undefined)	none (no result: TMEM16A act, beta cell repl, ANO1 block)
CCOc1ccc(-c2cc(C(=O)N3CCN(C)CC3)c3ccccc3n2)cc1	none
O=C(Nc1cccc(F)c1)Nc1nnc([C@@H]2O[C@H](CO)[C@@H](O)[C@H]2O)s1	none (no result: TMEM16A act, beta cell repl, ANO1 block)

Screening results deposited in PubChem by several laboratories.
